# Active and inactive are the calls of the source. No cut-off for these calls is given here.
# Species on record: Canis familiaris
# Experiment: Positive inotropic effects in the propranolol induced heart failure model in the dog.
# Format: functional, Canis lupus familiaris
# Details: not given
# Procedure, shortened: (§1)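 Pentobarbital-anesthetized (30 mg/kg iv) mongrel dogs, 8–12 kg, either sex. Heart failure induced by propranolol, 4 mg/kg iv bolus then 0.1 mg/kg/min infusion. About 20 min later, compound given cumulatively into the femoral vein, one dose-response curve per animal. LV dp/dt max read by electronic differentiator. ED100 is the dose restoring pre-propranolol LV dp/dt max, taken from log dose-response. Highest dose tested 10 mg/kg. Three experiments unless stated.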
row,SMILES,ED100
1,CCc1nc(O)c(C(C)=O)c2c1CC(c1ccncc1)CC2 (centres undefined),0.3 mg/kg
2,CCC1CCc2c(C#N)c(O)nc(C)c2C1 (centres undefined),1 mg/kg
3,Cc1nc(O)c(N)c2c1CC(c1ccncc1)CC2 (centres undefined),0.2 mg/kg
4,Cc1nc(O)c(C)c2c1CC(c1ccncc1)CC2 (centres undefined),2 mg/kg
5,Cc1nc(O)c(C#N)c2c1CC(c1ccncc1)CC2 (centres undefined),0.1 mg/kg
6,Cc1nc(O)c(C#N)c2c1CCCC2,3 mg/kg
7,COC1CCc2c(C#N)c(O)nc(C)c2C1 (centres undefined),1 mg/kg
8,Cc1nc(O)c(C#N)c2c1CC(c1ccccc1)CC2 (centres undefined),0.1 mg/kg
9,Cc1nc(O)c(C#N)c2c1C(C)CCC2 (centres undefined),3 mg/kg
10,Cc1[nH]c(=O)c(C#N)cc1-c1ccncc1 [MILRINONE],0.1 mg/kg
11,CCC(=O)c1c(O)nc(C)c2c1CCC(c1ccncc1)C2 (centres undefined),4 mg/kg
12,CC(=O)c1c(O)nc(C)c2c1CCC(c1ccncc1)C2 (centres undefined),0.1 mg/kg
13,CCCc1c(O)nc(C)c2c1CCC(c1ccncc1)C2 (centres undefined),0.3 mg/kg
14,Cc1nc(O)c(C#N)c2c1CC(C)CC2 (centres undefined),0.3 mg/kg
15,Cc1nc(O)c(C#N)c2c1CCCC2C (centres undefined),2 mg/kg
16,Cc1nc(O)c(C#N)c2c1CC(c1cccnc1)CC2 (centres undefined),0.1 mg/kg
17,Cc1nc(O)cc2c1CC(c1ccncc1)CC2 (centres undefined),0.3 mg/kg
18,Cc1nc(O)c([N+](=O)[O-])c2c1CC(c1ccncc1)CC2 (centres undefined),0.1 mg/kg
19,CCc1c(O)nc(C)c2c1CCC(c1ccncc1)C2 (centres undefined),0.02 mg/kg
20,COc1ccc(C2CCc3c(C#N)c(O)nc(C)c3C2)cc1 (centres undefined),0.3 mg/kg
21,Cc1nc(O)c(C#N)c2c1CC(c1ccccn1)CC2 (centres undefined),0.3 mg/kg
22,Cc1nc(O)c(C#N)c2c1CCC(C)C2 (centres undefined),1 mg/kg

# Biological target: Phosphodiesterase 1 (Canis familiaris)
# Experiment: Inhibition of canine Phosphodiesterase 1(PDE 1)
# Details: not given
row,IC50,SMILES
1,409 µM,CC(=O)c1c(O)nc(C)c2c1CCC(c1ccncc1)C2 (centres undefined)

# System: Canis familiaris
# Experiment: Positive inotropic effects in the propranolol induced heart failure model in the dog; Inactive at 10 mg/kg.
# Format: functional, organism-based
# Set-up: dose 10 mg/kg
# Details: Canis lupus familiaris
# Procedure, shortened: as §1
row,SMILES,ED100
1,COCc1ccc(C2CCc3c(C#N)c(O)nc(C)c3C2)cc1 (centres undefined),inactive
2,Cc1nc(O)c(C#N)c2c1CC(C(C)(C)C)CC2 (centres undefined),inactive
3,Cc1c(C#N)c(O)nc2c1CCCC2,inactive
4,CCCCc1nc(O)c(C(C)=O)c2c1CC(c1ccncc1)CC2 (centres undefined),inactive
5,Cc1nc(O)c(C#N)c2c1CC(c1ccc(N(C)C)cc1)CC2 (centres undefined),inactive
6,Cc1nc(O)c(C#N)c2c1CCC(c1ccncc1)C2 (centres undefined),inactive
7,CCCCOC1CCc2c(C#N)c(O)nc(C)c2C1 (centres undefined),inactive
8,Cc1c2c(c(C#N)c(=O)n1C)CCC(C)C2 (centres undefined),inactive
9,Cc1nc(O)c(C(=O)c2ccccc2)c2c1CC(c1ccncc1)CC2 (centres undefined),inactive
10,Cc1c(C#N)c(O)nc2c1CC(C)CC2 (centres undefined),inactive
11,Cc1nc(O)c(C#N)c2c1CC(c1ccc(CN(C)C)cc1)CC2 (centres undefined),inactive
12,CCCC(=O)c1c(O)nc(C)c2c1CCC(c1ccncc1)C2 (centres undefined),inactive
13,Cc1nc(O)c(C=O)c2c1CC(c1ccncc1)CC2 (centres undefined),inactive
14,Cc1nc(O)c(C(N)=O)c2c1CC(c1ccncc1)CC2 (centres undefined),inactive
15,CC(=O)c1c(O)nc2c(c1C)CC(c1ccncc1)CC2 (centres undefined),inactive
16,CCCc1nc(O)c(C#N)c2c1CCCC2,inactive
17,N#Cc1c(O)ncc2c1CCCC2,inactive
18,Cc1c(C#N)c(O)nc2c1CC(c1ccncc1)CC2 (centres undefined),inactive
19,COC1CCc2nc(O)c(C#N)c(C)c2C1 (centres undefined),inactive

# Species on record: Canis lupus familiaris
# Experiment: Relative inhibition of canine PDE1 and PDE 3
# Details: not given
row,Ratio,SMILES
1,273,CC(=O)c1c(O)nc(C)c2c1CCC(c1ccncc1)C2 (centres undefined)

# Biological target: Phosphodiesterase 3 (Canis familiaris)
# Experiment: Inhibition of canine Phosphodiesterase III (PDE 3)
# Details: not given
row,IC50,SMILES
1,1.5 µM,CC(=O)c1c(O)nc(C)c2c1CCC(c1ccncc1)C2 (centres undefined)
